In ChEMBL document CHEMBL5715959, “Inhibition of histone methyltransferase EZH2 in Schistosoma mansoni in vitro by GSK343 reduces egg laying and decreases the expression of genes implicated in DNA replication and noncoding RNA metabolism” (2018):
Calls of active or inactive are those of the source. No cut-off for these calls is given here.

Experiments:
[1] = tested on: Schistosoma mansoni; assay: Antischistosomal activity against Schistosoma mansoni assessed as down-regulated DNAse II protein mRNA level in schistosomula at 20 uM incubated for 48 hrs by RT-qPCR analysis; format: functional, organism-based
How it was run: (§1)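 Schistosomula (supplemented M169) or adult worms (supplemented RPMI) were treated 48 h with 20 μM GSK343 or 0.1% DMSO at 37°C, 5% CO2. qPCR normalizer genes were chosen from RNA-seq data as those with TPM >1 and a treated/control ratio of 0.9–1.1 that were not differentially expressed. Relative expression was calculated by comparative Ct; significance by t-test.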

[2] = tested on: Schistosoma mansoni; assay: Antischistosomal activity against adult female Schistosoma mansoni assessed as reduction in area dimension of egg at 20 uM incubated for 24 to 48 hrs by scanning electron microscopy analysis relative to control; format: functional; parameters: scale not given: the % may be the effect or the level left; details: time 24-48 hrs
How it was run: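 Eggs released by couples kept 24 or 48 h with 20 μM GSK343 or 0.1% DMSO in supplemented RPMI were fixed in modified Karnovsky with osmium post-fix. They were dehydrated, critical-point dried, gold-coated and imaged by SEM; total egg area dimension was measured.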

[3] = tested on: Schistosoma mansoni; assay: Antischistosomal activity against adult female Schistosoma mansoni assessed as presence of peeling in dorsal region at 20 uM incubated for 24 to 48 hrs by scanning electron microscopy analysis; format: functional, organism-based; details: time 24-48 hrs
How it was run: (§2)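 Adult couples were taken by perfusion into supplemented RPMI, one couple per well, and adapted 2 h at 37°C, 5% CO2. They were exposed to 20 μM GSK343 or 0.1% DMSO for 24 and 48 h. Fixation used modified Karnovsky with osmium post-fix, followed by ethanol dehydration, critical-point drying, gold sputtering and scanning electron microscopy of tegument surfaces.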

[4] = tested on: Schistosoma mansoni; assay: Antischistosomal activity against female Schistosoma mansoni assessed as down-regulated EED mRNA level at 20 uM incubated for 48 hrs by RT-qPCR analysis; format: functional, organism-based; how it was run: as §1
[5] = tested on: Schistosoma mansoni; assay: Antischistosomal activity against adult male Schistosoma mansoni assessed as presence of deep chasms between the dorsal tubercles at 20 uM incubated for 48 hrs by scanning electron microscopy analysis; format: functional, organism-based; how it was run: as §2
[6] = tested on: Schistosoma mansoni; assay: Antischistosomal activity against Schistosoma mansoni assessed as decreased H3K27me3 level in schistosomula at 20 uM incubated for 48 hrs by Western blotting analysis; format: functional, organism-based
How it was run: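 About 10,000 schistosomula were treated 48 h with 20 μM GSK343 or vehicle, then sonicated in Triton X-100 lysis buffer with PMSF and protease inhibitors. Supernatant nuclear extract (BCA-quantified, 10 μg) was run on 15% SDS-PAGE and blotted to nitrocellulose. Blots were probed with mark-specific monoclonal antibodies, then IRDye secondaries; infrared imaging was used and signals were normalized to total H3. t-test.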

Q: Which Activity [1] does the source give for CCCc1cc(C)[nH]c(=O)c1CNC(=O)c1cc(-c2ccnc(N3CCN(C)CC3)c2)cc2c1cnn2C(C)C here?
A: Its Activity is “Active”.

Q: And the Activity [2]?
A: The Activity was 30%.

Q: And the Activity [3]?
A: Its Activity is “Active”.

Q: And the Activity [4]?
A: The Activity was “Active”.

Q: What about the Activity [5] of the same compound?
A: The Activity was “Active”.

Q: And the Activity [6]?
A: The Activity was “Active”.
